The test system of one data set is L1210. Nature of the data set: Concentration required to reduce the viability of L1210 cells by 50% after 1-h incubation at 37 degrees C. The class given is functional, cell-based. The conditions noted are these: Mus musculus, L1210, 1 h. The gist of the method: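 Exposed to at least seven drug concentrations (0.1–300 μM) for 1 h at 37 °C, washed, regrown drug-free 72 h. MTT reduction read at 570 nm. IC50 from concentration–viability plot, average of duplicates.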

In the next data set the test system is carboxylate esterase. Briefly: Half-life in […] at pH 7.4(37 degrees C) in the presence of pig Liver Carboxylate Esterase. Type of data set: ADME, Sus scrofa. The conditions noted are these: pig liver carboxylate esterase in phosphate buffer. The gist of the method:
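Acetal at 100 μM in 0.05 M phosphate buffer, pH 7.4, at 37 °C with pig liver carboxylate esterase, 2 units per μmol substrate (1 unit hydrolyses 1.0 μmol ethyl butyrate/min at pH 8.0, 25 °C). Samples vortexed, centrifuged, supernatant analysed by C-18 HPLC, UV 220 nm. Half-life by least-squares regression, pseudo-first-order.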

The nature of data set [1]: Half-life in […] Phosphate buffer at pH 7.4(37 degrees C). The class given is ADME. The gist of the method:
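Acetal at 100 μM in 0.05 M phosphate buffer, pH 7.4, shaken at 37 °C without enzyme. Aliquots taken at intervals (typically 2–50 h) and parent drug measured by reverse-phase C-18 HPLC with UV detection at 220 nm. Half-life from linear least-squares regression of pseudo-first-order decay.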

As to `CC(=O)OC(CCOP(N)(=O)N(CCCl)CCCl)OC(C)=O` (configuration not stated), it took 0.9 µM to reach half-maximal inhibition with L1210 (IC50). Further, the half-life (as a rule, the time needed for the level to fall by half in the phase considered) with carboxylate esterase was 36 s; in data set [1], 38 h.

For `CC(=O)OC(CCOP(=O)(N(C)C)N(CCCl)CCCl)OC(C)=O` (configuration not stated), the IC50 (in general, the concentration that inhibits the measured activity by half) in the data set on L1210 is above 245 µM. Besides, the half-life with carboxylate esterase is 36 s; in data set [1], 36 h.

Compound `CCNP(=O)(OCCC(OC(C)=O)OC(C)=O)N(CCCl)CCCl` (configuration not stated) showed an IC50 in the data set on L1210 of 29 µM. Further, the half-life with carboxylate esterase is 42 s; in data set [1] it was 40 h.

Regarding `C=CC=O` [ACROLEIN], the IC50 with L1210 is 48 µM.

For `O=S(=O)(O)CCS` [MESNA], in the data set with L1210, the IC50 was above 200 µM.

Regarding `CCN(CC)P(=O)(OCCC(OC(C)=O)OC(C)=O)N(CCCl)CCCl` (configuration not stated), it took 78 µM to reach half-maximal inhibition in the data set with L1210 (IC50). Besides, the half-life is 40 s with carboxylate esterase and 37 h in data set [1].

`O=P1(N(CCCl)CCCl)NC(OO)CCO1.O=S(=O)(O)CCS` (configuration not stated) registered an IC50 in the data set on L1210 of 90 µM.

`O=P1(N(CCCl)CCCl)NC(OO)CCO1` (configuration not stated) [PERFOSFAMIDE] gave an IC50 with L1210 of 90 µM.

In the data set with L1210, `CC(=O)OC(CCOP(N)(=O)N(CCCl)CCCl)OC(C)=O.O=S(=O)(O)CCS` (configuration not stated) had an IC50 of 0.9 µM.

`CNP(=O)(OCCC(OC(C)=O)OC(C)=O)N(CCCl)CCCl` (configuration not stated): the half-maximal inhibitory concentration (IC50) in the data set with L1210 amounted to 38 µM. Also, the half-life in the data set on carboxylate esterase was 42 s; in data set [1], 42 h.

`O=P1(N(CCCl)CCCl)NCCCO1` (configuration not stated) [CYCLOPHOSPHAMIDE ANHYDROUS] registered an IC50 in the data set with L1210 above 300 µM.

`C=CC=O.O=S(=O)(O)CCS` returned an IC50 with L1210 of 168 µM.

The values above are taken from ChEMBL document CHEMBL1125866, “Aldophosphamide acetal diacetate and structural analogues: synthesis and cytotoxicity studies” (J Med Chem, 1991).
